One assay concerns the target Mu-type opioid receptor (Rattus norvegicus, UniProt P33535). Nature of the assay: Inhibition of [3H]DAGO binding to rat brain Opioid receptor mu 1. The method, boiled down:
(§1)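 Crude rat brain synaptosomal fraction (600 μg protein/mL) in 50 mM Tris-HCl pH 7.4 with BSA, bacitracin, bestatin and soybean trypsin inhibitor. Radioligand [3H]DAGO (μ) or [3H]DADLE (δ) at 2 nM. The δ assay also held 2.6 μM [Nα-MePhe3,D-Pro4]morphiceptin to block μ sites. Nonspecific binding with 1 μM unlabeled ligand. Incubated 60 min at 25 °C, filtered on PEI-soaked GF/B, counted by scintillation. Ki from IC50 by Cheng-Prusoff; mean of three.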

The species entered for a further assay is Cavia porcellus. Nature of the assay: In vitro inhibitory concentration against electrically induced contraction of guinea pig ileum (GPI). The format is functional. In short, it runs like this: (§2)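 Electrically stimulated isolated tissue: longitudinal muscle strips of Hartley guinea pig ileum (250-300 g) for GPI, vas deferens of male ddY mouse (25-35 g) for MVD. IC50 read from log dose-response curves of contraction inhibition.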

The species entered for another assay is Mus musculus. Kind of assay: In vitro inhibitory concentration against electrically induced contraction of mouse vas deferens (MVD). The format is functional. In short, it runs like this:
as §2

The target in assay [1] is Delta-type opioid receptor (Rattus norvegicus, UniProt P33533). Kind of assay: Inhibition of [3H]-DADLE binding to rat brain delta receptor. In short, it runs like this:
as §1

Assay [2] deals with Opioid receptors; mu & delta (Rattus norvegicus) (UniProt P33533+P33535). Kind of assay: Relative binding affinity for mu and delta opioid receptors. The format is protein assay.
Chain of Opioid receptors; mu & delta (Rattus norvegicus) (P33533 whole entry, looked up): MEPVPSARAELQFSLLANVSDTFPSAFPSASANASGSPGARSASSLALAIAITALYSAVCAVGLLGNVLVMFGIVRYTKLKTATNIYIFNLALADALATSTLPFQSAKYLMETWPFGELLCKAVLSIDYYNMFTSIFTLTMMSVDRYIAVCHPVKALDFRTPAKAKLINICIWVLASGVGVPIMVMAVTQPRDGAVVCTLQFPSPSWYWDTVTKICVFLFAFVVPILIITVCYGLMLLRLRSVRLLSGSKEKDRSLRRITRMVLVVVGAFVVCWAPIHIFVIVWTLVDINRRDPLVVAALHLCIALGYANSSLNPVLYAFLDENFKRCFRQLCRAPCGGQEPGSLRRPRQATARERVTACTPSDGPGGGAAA
Chain of Opioid receptors; mu & delta (Rattus norvegicus) (P33535 whole entry, looked up): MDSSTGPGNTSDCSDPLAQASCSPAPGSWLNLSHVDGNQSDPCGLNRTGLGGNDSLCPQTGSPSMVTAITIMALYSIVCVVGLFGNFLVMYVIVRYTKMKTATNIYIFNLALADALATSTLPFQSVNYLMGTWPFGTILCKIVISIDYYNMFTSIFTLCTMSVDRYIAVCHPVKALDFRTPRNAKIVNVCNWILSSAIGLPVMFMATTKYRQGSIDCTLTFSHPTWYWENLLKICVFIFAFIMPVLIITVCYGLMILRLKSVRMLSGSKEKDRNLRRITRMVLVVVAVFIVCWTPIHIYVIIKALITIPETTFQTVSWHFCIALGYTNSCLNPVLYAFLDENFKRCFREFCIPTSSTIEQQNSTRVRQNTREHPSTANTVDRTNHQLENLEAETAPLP
Assay [3] is described as follows: IC50 ratio measured as the IC50 values of GPI to that of MVD. In kind it is functional.
Assay [4] addresses Mu-type opioid receptor (Cavia porcellus) (UniProt P97266). Kind of assay: Ratio of antagonistic activity against mu receptors in guinea pig ileum in presence and absence of mu agonist DAGO. In kind it is functional, tissue-based. The method, boiled down:
(§3)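 Agonist log dose-response curves were run with and without a fixed antagonist level. Ke was derived from the ratio of the IC50 values.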

The target is the same in assay [5]. Kind of assay: Ratio of antagonistic activity against mu receptors in guinea pig ileum in presence and absence of mu agonist dermorphin. In kind it is functional, tissue-based. The method, boiled down:
as §3

For assay [6], the target named is Delta-type opioid receptor (Mus musculus) (UniProt P32300). Kind of assay: Ratio of antagonistic activity against delta receptors in mouse vas deferens in presence and absence of delta agonist DADLE. The format is functional. In short, it runs like this: as §3
Chain of Delta-type opioid receptor (Mus musculus) (P32300 whole entry): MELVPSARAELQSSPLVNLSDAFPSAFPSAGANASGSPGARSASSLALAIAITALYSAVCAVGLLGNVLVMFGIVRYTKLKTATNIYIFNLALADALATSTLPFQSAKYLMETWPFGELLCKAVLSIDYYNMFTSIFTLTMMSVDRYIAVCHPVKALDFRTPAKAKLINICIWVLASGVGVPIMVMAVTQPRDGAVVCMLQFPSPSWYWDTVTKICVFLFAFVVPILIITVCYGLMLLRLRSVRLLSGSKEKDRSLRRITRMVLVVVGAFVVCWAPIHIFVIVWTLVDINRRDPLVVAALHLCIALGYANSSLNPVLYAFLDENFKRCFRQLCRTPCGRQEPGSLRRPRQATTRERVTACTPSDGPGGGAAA
The target is the same in assay [7]. Nature of the assay: Ratio of antagonistic activity against delta receptors in mouse vas deferens in presence and absence of delta agonist leu-enkephalin. In kind it is functional. The method, boiled down:
as §3

Assay [8] has the same target. Kind of assay: Ratio of antagonistic activity against delta receptors in mouse vas deferens in presence and absence of delta agonist DL-II. In kind it is functional. The method, boiled down:
as §3

Assay [9] has the same target. Nature of the assay: Ratio of antagonistic activity against delta receptors in mouse vas deferens in presence and absence of delta agonist deltorphin. In kind it is functional. The method, boiled down: as §3
For assay [10] the target is unchanged. Kind of assay: Ratio of antagonistic activity against delta receptors in mouse vas deferens in presence and absence of delta agonist DPDPE. The format is functional. The method, boiled down: as §3

Structures are written as SMILES. Starred links: 1 amine or outer side, 2 acyl side, 3 side chain; linkers in the order of their positions; H or OH if unused. Non-standard residues stand in square brackets, D forms with d. Residues, ends and D or L forms follow the SMILES beside them. X1 = CSCC[C@H](CN([C@@H](Cc1ccccc1)C(=O)[*:2])[*:1])N[*:3]; Tle = CC(C)(C)[C@H](N)C(=O)O; NBuGly = CCCCNCC(=O)O

Chain of Mu-type opioid receptor (P33535 whole entry): as the sequence (P33535 whole entry, looked up) above
Chain of Mu-type opioid receptor (Cavia porcellus) (P97266 whole entry): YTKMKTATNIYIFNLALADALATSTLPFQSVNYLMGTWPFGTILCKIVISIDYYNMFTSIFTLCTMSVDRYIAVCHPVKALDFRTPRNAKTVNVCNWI
Chain of Delta-type opioid receptor (P33533 whole entry): as the sequence (P33533 whole entry, looked up) above

By Ki is commonly meant the equilibrium dissociation constant of an inhibitor or competing ligand from its target. A higher Ki goes with weaker binding. One may read the IC50 as the concentration at which inhibition is half-maximal. A low value points to greater potency in that assay. For the compound `CC[C@H](C)N(CC(=O)N[C@@H](CC(=O)O)C(N)=O)C(=O)[C@H](CC(C)C)NC(=O)[C@H](Cc1c[nH]cn1)NC(=O)[C@H](Cc1ccccc1)NC(=O)[C@@H](CCSC)NC(=O)[C@@H](N)Cc1ccc(O)cc1` (stereo in doubt; 6b) [listing 1 of 2 here], the values for the Ki (at Mu-type opioid receptor; in assay [1]) were 798 nM and 0.09 nM, respectively. The IC50 in the assay filed under Cavia porcellus (Cavia porcellus, Ileum) turned out to be 642 nM; in the assay listed under Mus musculus (Mus musculus), 0.76 nM.
The like results for `CSCC[C@H](NC(=O)[C@H](CC(C)C)NC(=O)[C@H](Cc1cnc[nH]1)NC(=O)[C@H](Cc1ccccc1)NC(=O)[C@@H](CCSC)NC(=O)[C@@H](N)Cc1ccc(O)cc1)C(=O)N[C@@H](CC(=O)O)C(N)=O` (H-Y[dM]FHLMD-NH2) were, in that order, 219 nM, 0.19 nM, 632 nM and 0.93 nM.
With `CC[C@H](C)N(CC(=O)N[C@@H](CC(=O)O)C(N)=O)C(=O)[C@H](CC(C)C)NC(=O)[C@H](Cc1c[nH]cn1)NC(=O)[C@H](Cc1ccccc1)NC(=O)[C@@H](CCSC)NC(=O)[C@@H](N)Cc1ccc(O)cc1` (stereo in doubt; 6a) [listing 1 of 2 here], the Ki ratio in [2] was determined as 8730. In addition, in assay [3], the Ratio worked out at 777.
In the case of `CCCCN(CC(=O)N[C@@H](CC(=O)O)C(N)=O)C(=O)[C@H](CC(C)C)NC(=O)[C@H](Cc1c[nH]cn1)NC(=O)[C@H](Cc1ccccc1)NC(=O)[C@@H](CCSC)NC(=O)[C@@H](N)Cc1ccc(O)cc1`, the Ki was 820 nM on Mu-type opioid receptor and 0.04 nM in assay [1]. Also, the Ki ratio in assay [2] worked out at 18200. The IC50 in the assay filed under Cavia porcellus (Cavia porcellus, Ileum) amounted to 578 nM; in the assay filed under Mus musculus (Mus musculus) it was 0.56 nM. Further, the Ratio in [3] amounted to 1030.
`CC[C@H](C)N(CC(=O)N[C@@H](CC(=O)O)C(N)=O)C(=O)[C@H](CC(C)C)NC(=O)[C@H](Cc1c[nH]cn1)NC(=O)[C@H](Cc1ccccc1)NC(=O)[C@@H](CCSC)NC(=O)[C@@H](N)Cc1ccc(O)cc1` (stereo in doubt; 6a) [listing 2 of 2 here]: the figures for the Ki (on Mu-type opioid receptor; in [1]) were 856 nM and 0.1 nM, respectively. For the same compound, the half-inhibitory concentration (IC50) in the assay listed under Cavia porcellus is 684 nM; in the assay listed under Mus musculus it was 0.88 nM.
As to `CSCC[C@@H](NC(=O)[C@@H](N)Cc1ccc(O)cc1)C(=O)N[C@@H](Cc1ccccc1)C(=O)N[C@@H](Cc1c[nH]cn1)C(=O)N[C@@H](CC(C)C)C(=O)N[C@H](C(=O)N[C@@H](CC(=O)O)C(N)=O)C(C)(C)C`, the Ki turned out to be 271 nM at Mu-type opioid receptor and 0.46 nM in assay [1]. The Ki ratio in [2] worked out at 589. The IC50 in the assay filed under Cavia porcellus (Cavia porcellus, Ileum) was found to be 325 nM; in the assay listed under Mus musculus (Mus musculus), 1.28 nM. Further, in [3], the Ratio stood at 254.
Turning to `CCCCN(CC(=O)N[C@@H](CC(=O)O)C(N)=O)C(=O)[C@@H](NC(=O)[C@H](Cc1c[nH]cn1)NC(=O)[C@H](Cc1ccccc1)NC(=O)[C@@H](CCSC)NC(=O)[C@@H](N)Cc1ccc(O)cc1)C(C)(C)C`, the Ki at Mu-type opioid receptor was 152 nM; in [1], 12.4 nM. Besides, the Ke in assay [4] came out at 520 nM; in [5], 554 nM. In addition, the Ki ratio in [2] came out at 12. For the same compound, the 50% inhibitory concentration (IC50) in the assay listed under Cavia porcellus (Cavia porcellus, Ileum) is 1680 nM; in the assay listed under Mus musculus (Mus musculus) it was 1910 nM. In addition, the Ratio in assay [3] turned out to be 0.9.
In the case of `CCCCN(CC(=O)N[C@@H](CC(=O)O)C(N)=O)C(=O)[C@@H](NC(=O)[C@H](Cc1cnc[nH]1)NC(=O)[C@H](Cc1ccccc1)NC[C@@H](CCSC)NC(=O)[C@@H](N)Cc1ccc(O)cc1)C(C)(C)C` (H-[X1](Tyr)H[Tle][NBuGly]D-NH2), the Ki stood at 157 nM on Mu-type opioid receptor and 2.56 nM in [1].
In the case of `CC[C@H](C)N(CC(=O)N[C@@H](CC(=O)O)C(N)=O)C(=O)[C@H](CC(C)C)NC(=O)[C@H](Cc1c[nH]cn1)NC(=O)[C@H](Cc1ccccc1)NC(=O)[C@@H](CCSC)NC(=O)[C@@H](N)Cc1ccc(O)cc1` (stereo in doubt; 6b) [listing 2 of 2 here], the Ki ratio in assay [2] came out at 9690. In addition, the Ratio in assay [3] was found to be 844.
`CCCCN(CC(=O)N[C@@H](CC(=O)O)C(N)=O)C(=O)[C@H](CC(C)C)NC(=O)[C@H](Cc1cnc[nH]1)NC(=O)[C@H](Cc1ccccc1)NC[C@@H](CCSC)NC(=O)[C@@H](N)Cc1ccc(O)cc1` (H-[X1](Tyr)HL[NBuGly]D-NH2): the Ki on Mu-type opioid receptor worked out at 143 nM; in assay [1], 1.89 nM.
As to `CCCCN(CC(=O)N[C@@H](CC(=O)O)C(N)=O)C(=O)[C@@H](NC(=O)[C@H](Cc1c[nH]cn1)NC(=O)[C@H](Cc1ccccc1)NC[C@@H](CCSC)NC(=O)[C@@H](N)Cc1ccc(O)cc1)C(C)(C)C` (H-[X1](Tyr)H[Tle][NBuGly]D-NH2), the Ki ratio in [2] stood at 61. In addition, the IC50 in the assay listed under Cavia porcellus (Cavia porcellus, Ileum) was 995 nM; in the assay filed under Mus musculus (Mus musculus), 42 nM. In addition, the Ratio in assay [3] is 23.
As to `Oc1ccc2c3c1O[C@H]1c4[nH]c5ccccc5c4C[C@@]4(O)[C@@H](C2)N(CC2CC2)CC[C@]314`, the Ke is 52.2 nM in assay [4]; 0.67 nM in [6]; 0.94 nM in assay [7]; 0.67 nM in assay [8]; 0.65 nM in assay [9]; 151 nM in [5]. Besides, the Ke in assay [10] is 0.65 nM.
`CSCC[C@H](NC(=O)[C@H](C)NC(=O)[C@H](Cc1c[nH]cn1)NC(=O)[C@H](Cc1ccccc1)NC(=O)[C@@H](CCSC)NC(=O)[C@@H](N)Cc1ccc(O)cc1)C(=O)N[C@@H](CC(=O)O)C(N)=O`: the Ki at Mu-type opioid receptor amounted to 133 nM; in assay [1], 1.71 nM. The Ke in assay [6] is 598 nM; in [7], 721 nM; in assay [9], 632 nM. For the same compound, the Ki ratio in assay [2] came out at 78. In addition, the IC50 came to 216 nM in the assay filed under Cavia porcellus (Cavia porcellus, Ileum) and 406 nM in the assay listed under Mus musculus (Mus musculus). Further, in assay [3], the Ratio is 0.5.
Turning to `CSCC[C@H](NC(=O)[C@@H](NC(=O)[C@H](Cc1c[nH]cn1)NC(=O)[C@H](Cc1ccccc1)NC(=O)[C@@H](CCSC)NC(=O)[C@@H](N)Cc1ccc(O)cc1)C(C)(C)C)C(=O)N[C@@H](CC(=O)O)C(N)=O`, the Ki at Mu-type opioid receptor was 382 nM; in [1] it was 9.45 nM. For the same compound, the Ke was 15.8 nM in assay [6]; 18.4 nM in [7]; 17.2 nM in assay [8]; 16.1 nM in assay [9]; 311 nM in assay [10]. Further, in [2], the Ki ratio amounted to 40. In addition, the IC50 in the assay listed under Cavia porcellus (Cavia porcellus, Ileum) turned out to be 1200 nM; in the assay filed under Mus musculus (Mus musculus) it was 2430 nM. Further, in [3], the Ratio came to 0.5.
As to `CSCC[C@@H](NC(=O)[C@@H](N)Cc1ccc(O)cc1)C(=O)N[C@@H](Cc1ccccc1)C(=O)N[C@@H](Cc1c[nH]cn1)C(=O)N[C@@H](CC(C)C)C(=O)N(CC(=O)N[C@@H](CC(=O)O)C(N)=O)CC(C)C`, the Ki came to 58 nM on Mu-type opioid receptor and 0.85 nM in assay [1]. In addition, the Ke is 138 nM in [4] and 165 nM in assay [5]. The Ki ratio in assay [2] amounted to 68. Also, the IC50 was determined as 3870 nM in the assay filed under Cavia porcellus (Cavia porcellus, Ileum) and 2.36 nM in the assay filed under Mus musculus (Mus musculus). In addition, the Ratio in assay [3] was determined as 1640.
As for `CCCCN(CC(=O)N[C@@H](CC(=O)O)C(N)=O)C(=O)[C@H](CC(C)C)NC(=O)[C@H](Cc1c[nH]cn1)NC(=O)[C@H](Cc1ccccc1)NC[C@@H](CCSC)NC(=O)[C@@H](N)Cc1ccc(O)cc1` (H-[X1](Tyr)HL[NBuGly]D-NH2), the Ki ratio in assay [2] turned out to be 76. In addition, the half-inhibitory concentration (IC50) was found to be 422 nM in the assay filed under Cavia porcellus (Cavia porcellus, Ileum) and 26 nM in the assay filed under Mus musculus (Mus musculus). Also, in assay [3], the Ratio came out at 16.

The values above are taken from ChEMBL document CHEMBL1128603, “Novel deltorphin heptapeptide analogs with potent delta agonist, delta antagonist, or mixed mu antagonist/delta agonist properties” (J Med Chem, 1995).
